Data as given in ChEMBL document CHEMBL4033788, “Novel Ligustrazine-Based Analogs of Piperlongumine Potently Suppress Proliferation and Metastasis of Colorectal Cancer Cells in Vitro and in Vivo” (J Med Chem, 2018).
pIC50: −log10 of the molar value. Calls of active or inactive are those of the source. The calls are words filed in the database; no cut-off is given here.

Tests used:
[1] = system: A549; assay: Antiproliferative activity against human A549 cells after 72 hrs by MTT assay; type: functional, cell-based; conditions: A549, 72 h
[2] = system: Mus musculus; assay: Cardiotoxicity in BALB/c nude mouse xenografted with human HCT116 cells at 2.5 to 5 mg/kg, ip administered for 21 consecutive days; type: toxicity, organism-based; conditions: in vivo
Procedure, shortened: (§1)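 Male BALB/c nude mice (3−5 weeks) inoculated sc with 1 × 10^7 HCT-116 cells; at tumour volume about 75 mm3 randomized (n = 8 per group) and dosed ip daily at 2.5 or 5 mg/kg for 21 consecutive days. Body weights monitored; liver, kidney, lung and heart inspected for size and morphology at sacrifice.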

[3] = system: Mus musculus; assay: Hepatotoxicity in BALB/c nude mouse xenografted with human HCT116 cells at 2.5 to 5 mg/kg, ip administered for 21 consecutive days; type: toxicity, organism-based; conditions: in vivo; procedure, shortened: as §1
[4] = system: Mus musculus; assay: Toxicity in BALB/c nude mouse xenografted with human HCT116 cells assessed as abnormality in lung at 2.5 to 5 mg/kg, ip administered for 21 consecutive days; type: organism-based; conditions: in vivo; procedure, shortened: as §1
[5] = system: HCT-116; assay: Inhibition of TGF-beta1-induced increase in expression levels of MMP-9 protein in human HCT116 cells after 48 hrs by Western blot analysis; type: functional, cell-based
Procedure, shortened: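 HCT-116 cells treated with or without TGF-β1 (10 ng/mL) for 48 h, with or without test agent. Lysates (20 μg/lane) run on 7.5% SDS-PAGE and transferred to PVDF. Probed for p-Akt (Ser473), Akt, p-GSK-3β (S9), GSK-3β, E-cadherin, MMP-9 and β-actin, detected by ECL. Densitometry relative to β-actin or total protein. Three independent experiments.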

[6] = system: HCT-116; assay: Inhibition of TGF-beta1-induced increase in expression levels of snail protein in human HCT116 cells after 48 hrs by Western blot analysis; type: functional, cell-based
Procedure, shortened: (§2)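 HCT-116 cells (1 × 10^6/well, plated overnight) were exposed to TGF-β1 (10 ng/mL) for 48 h, with or without test compound; vehicle was 0.1% DMSO. Lysates (20 μg/lane) were run on 7.5% SDS-PAGE and blotted to PVDF, with primary antibody overnight at 4 °C and HRP/ECL detection. Band densities were normalised to β-actin across three independent experiments.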

[7] = system: HCT-116; assay: Induction of ROS accumulation in human HCT116 cells up to 3 hrs in presence of GSH by DCFH-DA staining-based fluorescence spectrometric analysis; type: functional, cell-based
[8] = Thiol reactivity in DMSO assessed as addition reaction at C8 position at 5 mg up to 8 hrs in presence of 3.0 equiv methyl thioglycolate by 1H NMR analysis
[9] = system: HCT-116; assay: Antimigratory activity in human HCT116 cells assessed as inhibition of TGF-beta1-induced cell migration at 50 nM after 48 hrs by trans-well assay; type: functional, cell-based
Procedure, shortened: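 HCT-116 cells (1 × 10^5/well) placed in upper chambers of 8 μm pore transwells. Lower chambers held, in triplicate, medium alone or TGF-β1 (10 ng/mL) with or without test agents (2, 10, 50 nM) for 48 h. Non-migrated cells removed, migrated cells stained with crystal violet, 10 fields per well counted blinded. Three independent experiments.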

[10] = system: K562; assay: Antiproliferative activity against human K562 cells after 72 hrs in presence of ligustrazine by MTT assay; type: functional, cell-based; conditions: K562, 72 h
Procedure, shortened: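 Cells grown in RPMI 1640 with 10% FBS in 96-well plates overnight, then exposed to test agents in triplicate for 72 h. MTT (5 mg/mL stock) added for the last 4 h, formazan dissolved in DMSO, absorbance read at 570 nm. Inhibition = (1 − OD treated/OD control) × 100%.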

[11] = system: HCT-116; assay: Antiproliferative activity against human HCT116 cells at 8 uM pretreated with GSH for 1 hr measured after 72 hrs by MTT assay; type: functional, cell-based
Procedure, shortened: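 HCT-116 cells pretreated with or without GSH (10 mM) for 1 h, washed, then treated for 72 h. Viability measured by MTT and inhibitory rates calculated. Mean ± SD of three independent experiments.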

[12] = system: HCT-116; assay: Inhibition of IL-1beta-mediated adhesion of human rhodamine 123-labeled HCT116 cells to HUVEC at 50 nM after 1 hr by fluoresence assay; type: functional, cell-based
Procedure, shortened: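 HUVEC monolayers pretreated with or without IL-1β (1 ng/mL) for 4 h, then washed. Rhodamine 123-labeled HCT-116 cells added with vehicle or test agent (2, 10, 50 nM) at 37 °C for 1 h. Non-adherent cells washed off; percent adhered cells determined by fluorescence microscopy. Three separate experiments.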

[13] = system: HCT-116; assay: Inhibition of TGF-beta1-induced increase in expression levels of MMP-9 protein in human HCT116 cells at 50 nM after 48 hrs by Western blot analysis; type: functional, cell-based; procedure, shortened: as §2
[14] = system: HCT-116; assay: Inhibition of TGF-beta1-induced increase in expression levels of snail protein in human HCT116 cells at 50 nM after 48 hrs by Western blot analysis; type: functional, cell-based; procedure, shortened: as §2
[15] = biological target: T1, Catenin beta-1 (Homo sapiens) (UniProt P35222); assay: Inhibition of TGF-beta1-regulated decrease in cytoplasmic beta-catenin in human HCT116 cells at 50 nM after 48 hrs by Western blot analysis; type: cell-based
T1 sequence (whole entry): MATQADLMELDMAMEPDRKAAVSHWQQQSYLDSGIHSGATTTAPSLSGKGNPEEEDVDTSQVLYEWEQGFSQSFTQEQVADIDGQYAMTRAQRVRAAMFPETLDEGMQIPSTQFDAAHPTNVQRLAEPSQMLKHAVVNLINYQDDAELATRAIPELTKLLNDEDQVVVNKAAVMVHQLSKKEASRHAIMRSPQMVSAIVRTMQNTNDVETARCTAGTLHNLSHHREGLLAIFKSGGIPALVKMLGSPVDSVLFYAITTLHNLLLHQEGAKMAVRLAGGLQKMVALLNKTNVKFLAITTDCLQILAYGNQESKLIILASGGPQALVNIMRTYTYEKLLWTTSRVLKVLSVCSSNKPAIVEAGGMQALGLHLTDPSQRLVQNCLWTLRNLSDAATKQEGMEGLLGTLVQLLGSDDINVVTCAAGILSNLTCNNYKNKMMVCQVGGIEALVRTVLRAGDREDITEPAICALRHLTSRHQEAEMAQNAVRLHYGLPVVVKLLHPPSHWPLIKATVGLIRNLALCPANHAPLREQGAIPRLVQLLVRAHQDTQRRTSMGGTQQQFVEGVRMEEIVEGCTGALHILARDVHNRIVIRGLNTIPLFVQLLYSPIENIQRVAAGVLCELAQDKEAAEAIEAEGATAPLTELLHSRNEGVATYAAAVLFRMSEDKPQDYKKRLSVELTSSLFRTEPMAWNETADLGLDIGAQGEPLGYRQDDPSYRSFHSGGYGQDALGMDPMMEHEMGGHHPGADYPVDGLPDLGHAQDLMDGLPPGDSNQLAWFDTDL
Procedure, shortened: (§3)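 Cytoplasmic and nuclear β-catenin were measured by Western blot in HCT-116 cells given TGF-β1 (10 ng/mL) for 48 h, with or without compound, against 0.1% DMSO vehicle. Lysates (20 μg/lane) were run on 7.5% gels and transferred to PVDF, with Lamin A among the antibodies used. Blots were read by ECL and densitometry, n = 3 independent experiments.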

[16] = biological target: T1, Catenin beta-1 (Homo sapiens); assay: Inhibition of TGF-beta1-regulated increase in nuclear beta-catenin in human HCT116 cells at 50 nM after 48 hrs by Western blot analysis; type: cell-based; procedure, shortened: as §3

SMILES | pIC50 [1] | Activity [2] | Activity [3] | Activity [4] | inhibition [5] | inhibition [6] | Activity [7] | Drug metabolism [8] | Activity [9] | pIC50 [10] | Activity [11] | inhibition [12] | inhibition [13] | inhibition [14] | inhibition [15] | inhibition [16]
Cc1nc(C)c(/C=C/C(=O)N2CCC=C(Cl)C2=O)nc1C | 5.66 | Non-Toxic | Non-Toxic | Non-Toxic | Dose-dependent effect | Dose-dependent effect | inactive | Metabolite not detected |  |  |  |  |  |  |  | 
COc1cc(/C=C/C(=O)N2CCC=CC2=O)cc(OC)c1OC [PIPLARTINE] |  |  |  |  |  |  |  |  | Active | 5.29 | inactive | Active | Active | Active | Active | Active
